This note sets out measurements from ChEMBL document CHEMBL1123780, “2'-Fluorinated arabinonucleosides of 5-(2-haloalkyl)uracil: synthesis and antiviral activity” (1987).

The test system of assay [1] is HEp-2. In words: Antiviral activity against HSV-1 (Brand) in human epithelial (Hep-2) cells. In kind it is functional. The essentials: (§1)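 CPE inhibition: serial 3-fold compound dilutions in E-MEM, then virus and cell suspension (E-MEM plus 15% fetal calf serum) added together. Cell input set for a confluent monolayer in 1-2 days, virus input for 90-100% CPE in infected controls at 3 days. Plates then fixed and stained, and CPE estimated against infected untreated controls. Uninfected compound-treated cells included.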

Assay [2] relates to HEp-2. In words: Antiviral activity against HSV-2 (K979) in human epithelial (Hep-2) cells. Type of assay: functional. The essentials: as §1
The subject of assay [3] is Vero. Put plainly: Antiviral activity against HSV-2 (K979) in Vero cells. Type of assay: functional. Conditions: Chlorocebus sabaeus. The method in brief: as §1
In assay [4] the test system is Vero. In words: Antiviral activity against HSV-1 (Brand) in Vero cells. In kind it is functional. Conditions: Chlorocebus sabaeus. The essentials:
as §1

Assay [5] relates to HEp-2. Put plainly: Proliferation of Hep-2 cells by propagation on day 4 by measuring optical density (absorbance) at 100 ug/mL. Type of assay: functional, Homo sapiens. The method in brief: (§2)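 Cells were suspended in medium with compound and seeded at low density in 24-well dishes (Vero 5×10^4, HEp-2 1×10^5 cells/well), four wells per condition, and grown 4 days. Cells were stained with 0.01% neutral red in PBS for 2 h at 37 °C, washed, dried, and dissolved in ethanol/0.1 M NaH₂PO₄ (1:1). OD was read at 546 nm, taken as proportional to cell number.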

The subject of assay [6] is HEp-2. In words: Proliferation of Hep-2 cells by propagation on day 4 by measuring optical density (absorbance) at 30 ug/mL. In kind it is functional, Homo sapiens. The method in brief: as §2
The test system of assay [7] is HEp-2. In words: Proliferation of Hep-2 cells by propagation on day 4 by measuring optical density (absorbance) at 330 ug/mL. Type of assay: functional, Homo sapiens. The essentials:
as §2

A short description of assay [8]: Antiviral activity against HSV-2 (G) in Primary Rabbit Kidney (PRK) cells. Type of assay: functional. Conditions: Oryctolagus cuniculus.
Assay [9] deals with Vero. Put plainly: Proliferation of Vero cells by propagation on day 4 by measuring optical density (absorbance) at 100 ug/mL. Type of assay: functional, Chlorocebus sabaeus. The essentials:
as §2

The subject of assay [10] is Vero. Put plainly: Proliferation of Vero cells by propagation on day 4 by measuring optical density (absorbance) at 30 ug/mL. In kind it is functional, Chlorocebus sabaeus. The essentials:
as §2

Assay [11] relates to Vero. Put plainly: Proliferation of Vero cells by propagation on day 4 by measuring optical density (absorbance) at 330 ug/mL. In kind it is functional, Chlorocebus sabaeus. The method in brief:
as §2

Assay [12] can be described thus: Antiviral activity against VZV (Ellen) in human lung fibroblast (HLF-1) cells. Type of assay: functional.
A short description of assay [13]: Antiviral activity against HSV-1 (KOS) in Primary Rabbit Kidney (PRK) cells. In kind it is functional. Conditions: Oryctolagus cuniculus.

In brackets after ≈: the same amount, converted by molar mass.

In the case of `O=c1[nH]c(=O)n(C2O[C@H](CO)[C@@H](O)[C@@H]2O)cc1CCCl` (stereo partly drawn), the MIC in the assay with HEp-2 [1] came out at 30 µg/mL (≈ 97.8 µM); in the assay with HEp-2 [2] it was 100 µg/mL (≈ 326 µM); in the assay with Vero [3] it was 100 µg/mL (≈ 326 µM); against Vero [4], 30 µg/mL (≈ 97.8 µM).

With `O=c1[nH]c(=O)n([C@H]2C[C@H](O)[C@@H](CO)O2)cc1CCCl`, the Control is listed as 99% with HEp-2 [5]; 104% in the assay with HEp-2 [6]; 86% with HEp-2 [7]; 91% with Vero [9]; 84% in the assay with Vero [10]; 82% with Vero [11]. The MIC stood at 0.03 µg/mL (≈ 0.103 µM) against HEp-2 [1]; 3 µg/mL (≈ 10.3 µM) against HEp-2 [2]; 2.1 µg/mL (≈ 7.22 µM) in assay [8]; 30 µg/mL (≈ 103 µM) with Vero [3]; 0.01 µg/mL (≈ 0.0344 µM) against Vero [4]; 0.01 µg/mL (≈ 0.0344 µM) in assay [12]. In addition, in assay [13], the MIC was determined as 0.14 µg/mL (≈ 0.482 µM).

`O=c1[nH]c(=O)n([C@H]2C[C@H](O)[C@@H](CO)O2)cc1I` [IDOXURIDINE]: the Control was found to be 20% with HEp-2 [5]; 61% with HEp-2 [6]; 0% with HEp-2 [7]; 34% in the assay with Vero [9]; 61% in the assay with Vero [10]; 16% with Vero [11]. Besides, the MIC came to 0.3 µg/mL (≈ 0.847 µM) with HEp-2 [1]; 0.3 µg/mL (≈ 0.847 µM) against HEp-2 [2]; 0.91 µg/mL (≈ 2.57 µM) in assay [8]; 1 µg/mL (≈ 2.82 µM) in the assay on Vero [3]; 0.1 µg/mL (≈ 0.282 µM) with Vero [4]; 10 µg/mL (≈ 28.2 µM) in assay [12]. This compound yielded an MIC in [13] of 0.2 µg/mL (≈ 0.565 µM).

With `NC1=NC(=O)C2N=CN(COCCO)C2=N1` (stereo not drawn), the Control in the assay on HEp-2 [5] is 78%; with HEp-2 [6], 89%; with HEp-2 [7], 41%; in the assay with Vero [9] it was 73%; with Vero [10] it was 77%; with Vero [11] it was 56%. The MIC with HEp-2 [1] amounted to 1 µg/mL (≈ 4.44 µM); in the assay with HEp-2 [2], 3 µg/mL (≈ 13.3 µM); in assay [8], 0.04 µg/mL (≈ 0.178 µM); against Vero [3], 1 µg/mL (≈ 4.44 µM); in the assay on Vero [4], 0.003 µg/mL (≈ 0.0133 µM); in assay [13] it was 0.06 µg/mL (≈ 0.266 µM).

As for `Cc1cn([C@@H]2O[C@H](CO)[C@@H](O)[C@@H]2F)c(=O)[nH]c1=O` [5-METHYL-2'-FLUOROARAURACIL], the Control in the assay with HEp-2 [5] stood at 3%; in the assay with HEp-2 [6], 36%; with HEp-2 [7] it was 0%; in the assay on Vero [9], 6%; in the assay on Vero [10], 7%; in the assay with Vero [11] it was 0%. Moreover, the MIC in the assay with HEp-2 [1] is 0.3 µg/mL (≈ 1.15 µM); with HEp-2 [2] it was 0.1 µg/mL (≈ 0.384 µM); in assay [8] it was 0.02 µg/mL (≈ 0.0769 µM); in the assay on Vero [3] it was 0.3 µg/mL (≈ 1.15 µM); in the assay with Vero [4] it was 0.03 µg/mL (≈ 0.115 µM); in assay [12], 0.001 µg/mL (≈ 0.00384 µM). In assay [13], this compound returned an MIC of 0.04 µg/mL (≈ 0.154 µM).

For the compound `Nc1nc(=O)n([C@@H]2O[C@H](CO)[C@@H](O)[C@H]2F)cc1I`, the Control with HEp-2 [5] came out at 32%; with HEp-2 [6], 64%; with HEp-2 [7], 13%; in the assay on Vero [9], 43%; with Vero [10], 68%; with Vero [11], 24%. Besides, the MIC was 0.01 µg/mL (≈ 0.0269 µM) against HEp-2 [1]; 0.03 µg/mL (≈ 0.0808 µM) with HEp-2 [2]; 0.03 µg/mL (≈ 0.0808 µM) in assay [8]; 0.1 µg/mL (≈ 0.269 µM) against Vero [3]; 0.01 µg/mL (≈ 0.0269 µM) in the assay with Vero [4]; 0.01 µg/mL (≈ 0.0269 µM) in [12]. This compound displayed an MIC in assay [13] of 0.02 µg/mL (≈ 0.0539 µM).

Take `O=c1[nH]c(=O)n([C@@H]2O[C@H](CO)[C@@H](O)[C@@H]2F)cc1I` [FIALURIDINE]: the Control in the assay with HEp-2 [5] stood at 13%; in the assay with HEp-2 [6], 49%; in the assay on HEp-2 [7] it was 0%; in the assay on Vero [9] it was 6%; in the assay on Vero [10], 37%; in the assay on Vero [11], 0%. The MIC with HEp-2 [1] was 0.01 µg/mL (≈ 0.0269 µM); in the assay on HEp-2 [2], 0.1 µg/mL (≈ 0.269 µM); in assay [8] it was 0.02 µg/mL (≈ 0.0538 µM); in the assay on Vero [3], 0.1 µg/mL (≈ 0.269 µM); in the assay on Vero [4] it was 0.01 µg/mL (≈ 0.0269 µM); in [12], 0.003 µg/mL (≈ 0.00806 µM). The compound further registered an MIC in assay [13] of 0.02 µg/mL (≈ 0.0538 µM).

With `O=c1[nH]c(=O)n([C@@H]2O[C@H](CO)[C@@H](O)[C@@H]2F)cc1CCCl`, the Control with HEp-2 [5] stood at 107%; in the assay with HEp-2 [6], 116%; in the assay on HEp-2 [7], 68%; with Vero [9] it was 74%; with Vero [10], 75%; in the assay on Vero [11], 63%. In addition, the MIC in the assay with HEp-2 [1] came to 0.1 µg/mL (≈ 0.324 µM); with HEp-2 [2], 1 µg/mL (≈ 3.24 µM); in [8], 2 µg/mL (≈ 6.48 µM); in the assay on Vero [3], 10 µg/mL (≈ 32.4 µM); against Vero [4], 0.3 µg/mL (≈ 0.972 µM); in assay [12] it was 0.1 µg/mL (≈ 0.324 µM). In addition, the MIC in assay [13] amounted to 0.3 µg/mL (≈ 0.972 µM).

For the compound `O=c1[nH]c(=O)n([C@H]2C[C@H](O)[C@@H](CO)O2)cc1CCF`, the Control in the assay on HEp-2 [5] turned out to be 86%; with HEp-2 [6], 97%; with HEp-2 [7] it was 60%; in the assay with Vero [9] it was 97%; in the assay on Vero [10], 94%; with Vero [11], 71%. In addition, the MIC in the assay with HEp-2 [1] was 0.03 µg/mL (≈ 0.109 µM); against HEp-2 [2] it was 1 µg/mL (≈ 3.65 µM); in assay [8] it was 1.5 µg/mL (≈ 5.47 µM); in the assay with Vero [3] it was 3 µg/mL (≈ 10.9 µM); in the assay on Vero [4], 0.1 µg/mL (≈ 0.365 µM); in [12], 3 µg/mL (≈ 10.9 µM). This compound gave an MIC in [13] of 0.58 µg/mL (≈ 2.11 µM).

On to `O=c1[nH]c(=O)n([C@H]2C[C@H](O)[C@@H](CO)O2)cc1/C=C/Br` [BRIVUDINE], for which the Control in the assay on HEp-2 [5] stood at 68%; with HEp-2 [6], 79%; with HEp-2 [7] it was 31%; with Vero [9] it was 71%; in the assay on Vero [10], 74%; with Vero [11], 55%. Moreover, the MIC worked out at 0.01 µg/mL (≈ 0.03 µM) against HEp-2 [1]; 3 µg/mL (≈ 9.01 µM) against HEp-2 [2]; 2.3 µg/mL (≈ 6.9 µM) in [8]; 30 µg/mL (≈ 90.1 µM) in the assay with Vero [3]; 0.001 µg/mL (≈ 0.003 µM) against Vero [4]; 0.001 µg/mL (≈ 0.003 µM) in assay [12]. The same compound yielded an MIC in [13] of 0.007 µg/mL (≈ 0.021 µM).

As to `O=c1[nH]c(=O)n([C@@H]2O[C@H](CO)[C@@H](O)[C@@H]2F)cc1CCF`, the Control stood at 105% in the assay on HEp-2 [5]; 113% with HEp-2 [6]; 72% in the assay on HEp-2 [7]; 87% with Vero [9]; 98% with Vero [10]; 90% in the assay on Vero [11]. For the same compound, the MIC against HEp-2 [1] is 0.03 µg/mL (≈ 0.103 µM); in the assay with HEp-2 [2] it was 0.1 µg/mL (≈ 0.342 µM); in [8], 0.2 µg/mL (≈ 0.684 µM); in the assay on Vero [3] it was 0.3 µg/mL (≈ 1.03 µM); with Vero [4], 0.03 µg/mL (≈ 0.103 µM); in [12], 0.03 µg/mL (≈ 0.103 µM). The compound further registered an MIC in assay [13] of 0.2 µg/mL (≈ 0.684 µM).
